FLuc act counter: firefly luciferase counter-screen for stimulation assays; ATPlite luciferase biochemical, luminescence, 10 min; 0 = ATP-free wells, 1 = DMSO control; AID 1027; 200,000 tested, under 10 active; P08659; activation factor at 10 µM;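 active = luciferase activation factor, scaled between plate controls, of at least 2 with compound at 10 µM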
Target sequence (P08659 whole entry, looked up): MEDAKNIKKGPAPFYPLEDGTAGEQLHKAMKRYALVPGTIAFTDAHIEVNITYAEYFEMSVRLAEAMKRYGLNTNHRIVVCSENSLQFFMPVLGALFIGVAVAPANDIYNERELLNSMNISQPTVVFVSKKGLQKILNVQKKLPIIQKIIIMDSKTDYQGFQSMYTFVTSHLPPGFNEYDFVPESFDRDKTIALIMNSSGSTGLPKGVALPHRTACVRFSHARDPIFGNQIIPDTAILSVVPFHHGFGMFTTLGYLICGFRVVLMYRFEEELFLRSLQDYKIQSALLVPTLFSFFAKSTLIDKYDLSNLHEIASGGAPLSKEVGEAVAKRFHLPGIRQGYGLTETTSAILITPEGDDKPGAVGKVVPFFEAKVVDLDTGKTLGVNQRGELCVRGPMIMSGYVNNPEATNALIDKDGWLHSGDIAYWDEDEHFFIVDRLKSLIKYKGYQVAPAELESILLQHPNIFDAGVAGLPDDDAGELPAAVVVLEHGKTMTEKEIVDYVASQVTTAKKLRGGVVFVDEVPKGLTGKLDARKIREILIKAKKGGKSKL
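Material: luciferase plus luciferin reagent, cell-free. Medium: PBS buffer for ATP. Also added: ATP substrate, dispensed from a 10.24 µM working solution in PBS. Doses: test compounds dosed from 2 mM stocks in 100% DMSO. Incubation: 10 min post-reagent at room temperature. Technique: light output (luminescence). Read-out basis: luminescence gain marking luciferase activators.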
sdo1 growth: restores growth of sdo1-depleted yeast; 140,000 tested, 0.21% active; S. cerevisiae sdo1-depleted JHY4D growth rescue, OD600 30 h; stronger effect = higher value; pdr5 snq2 efflux-pump mutant strain; z-score at 10 µM;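 active = z-score above 3 at both the 24 hr and the 30 hr optical density reads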
NF-kB expr up: raises NF-kB expression in human neuronal cells; NF-kB reporter expression; stronger effect = higher value; fold change at 12.5 µM; 190,000 tested, 1.6% active; AID 1239; in the data active = fold change above about 3.3
STAT1 activator: STAT1 signaling activation; NIH 3T3 STAT1-luciferase reporter, IFN-gamma, luminescence; 100% = IFN-gamma alone, no compound; activation (% of control), % at 5.5 µM; 200,000 tested, 2.6% active;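 active = activation above the screen-wide mean activation plus 3 SD, cut at about 130% in these data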
FLuc inh counter: inhibits firefly luciferase, flagging false hits in luciferase inhibition screens | ATPLite firefly luciferase biochemical luminescence, 10 min | 200,000 tested, 1.5% active | P08659 | inhibition, % at 10 µM;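 active = inhibition above about 50% when tested at 10 µM, limit read from the data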
APP 5'UTR act: activates APP 5'UTR luciferase reporter. SH-SY5Y APP 5'UTR luciferase reporter, luminescence; zero percent = DMSO vehicle wells. activation, % at 2 µM. 190,000 tested, 1% active;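 active = activation above a set limit, based on mean plus 3 SD of controls, cut at about 140% in these data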
Each line names hits and unclear results; the compound was inactive in the other large screens. Shown are actives, neighbours in structure and some others; about 4.3% of the full set was active somewhere.

O=C(COC(=O)c1cccc(S(=O)(=O)N2CCc3ccccc32)c1)Nc1ccc(Cl)cn1	none
O=c1cc(-c2ccccc2Cl)oc2c([N+](=O)[O-])c(O)cc(O)c12	none
O=C(CSc1ncnc2ccccc12)c1cccs1	NF-kB expr up 4.6, FLuc inh counter 70, APP 5'UTR act 139 (no result: sdo1 growth)
CCOC(=O)C1(Cc2ccccc2C)CCCN(Cc2ccc(NC(C)=O)cc2)C1 (stereo unspecified)	none (no result: sdo1 growth)
CN1CCN(C(=S)SCC(=O)Nc2nc(-c3ccccc3)c(-c3ccccc3)o2)CC1	none
COc1ccc(-c2ccc3ccccc3n2)cc1	NF-kB expr up 10, FLuc inh counter 72, APP 5'UTR act 206 (no result: sdo1 growth)
O=C(Nc1ccc(Cl)cn1)Nc1ccccc1F	STAT1 activator 139
Cc1cccc2c1N(CCOc1ccccc1Cl)C(=O)C2=O	NF-kB expr up 3.7
O=C(Sc1cccc2cccnc12)c1ccc(F)cc1	STAT1 activator 173 (no result: sdo1 growth)
CC1CCCCC12NC(=O)N(CC(=O)NC(=O)Nc1ccc3c(c1)OCCO3)C2=O (stereo unspecified)	STAT1 activator 131.7
O=C(COC(=O)c1cc(=O)[nH]c(=O)[nH]1)NCc1ccccc1	none
Nc1nc(SCC(=O)C23CC4CC(CC(C4)C2)C3)n[nH]1	none
O=C(Nc1nnc(-c2ccco2)s1)C1CCCCC1	STAT1 activator 144
CCCNC(=O)CS(=O)(=O)Cc1nc(-c2cccc(OC)c2)oc1C	none
Cc1nn(C(=O)CCCn2cc([N+](=O)[O-])cn2)c(C)c1Cl	none (no result: sdo1 growth)
CN(C)/C=N/c1sc2c(c1C#N)CCCC2	none (no result: sdo1 growth)
NS(=O)(=O)c1ccc2nc(NC(=O)c3ccncc3)sc2c1	FLuc inh counter 64 (no result: sdo1 growth, NF-kB expr up)
CC(=O)c1cnn(-c2ccccc2)c1C	none (no result: sdo1 growth)
O=C(CN1C(=O)c2ccccc2C1=O)NCC1CCCO1 (stereo unspecified)	none
Oc1oc(-c2ccccc2)nc1/C=N/c1ccccn1	STAT1 activator 129 (no result: sdo1 growth)
Clc1ccccc1CN1CCN(/N=C/C=C\c2ccco2)CC1	none (no result: sdo1 growth)
CC(=O)NC(=O)c1ccc(-c2ccc(Cl)cc2)o1	none
CC1CCN(c2ccc(NC(=O)c3ccccc3[N+](=O)[O-])cc2)CC1	none (no result: sdo1 growth)
Cc1nc(NC(=S)Nc2ccccc2)sc1C	NF-kB expr up 4.8, APP 5'UTR act 140 (no result: sdo1 growth)
O=C(COc1nncc2ccccc12)Nc1ccc(F)c(F)c1	none (no result: sdo1 growth)
O=C(CSc1nnc(NC(=O)c2ccco2)s1)Nc1ccc2c(c1)OCCO2	FLuc inh counter 55 (no result: sdo1 growth)
COc1ccccc1NC(=O)CSc1nnc(-c2ccncc2)o1	none
Cc1c(/C(O)=C2/C(=O)C(=O)N(CCN3CCOCC3)C2c2cccs2)cnn1-c1ccccc1 (stereo unspecified)	STAT1 activator 143
O=C(Cc1ccccc1)NC(=S)Nc1ccc2oc(-c3ccccc3F)nc2c1	none
O=C(CN1C(=O)NC2(CCCc3ccccc32)C1=O)Nc1cccc(S(=O)(=O)N2CCCCC2)c1 (stereo unspecified)	none
Cc1oc(-c2ccccc2)cc1C(=O)Nc1ccccc1	none
CC(=O)c1ccc2c(c1)Cc1cc(C(C)=O)ccc1-2	STAT1 activator 146
CN1C(=O)/C(=C/c2ccc3c(c2)OCO3)N=C1c1ccccc1	FLuc inh counter 62
CCCc1c(C)c2ccc(OCC(C)=O)cc2oc1=O	STAT1 activator 130.8
CCOc1ccc(NC(=S)N2CCC(C(N)=O)CC2)cc1	none
COC(=O)CNC(=O)COC(=O)/C=C/c1ccc(F)cc1	none (no result: sdo1 growth)
O=c1cc(CN2CCc3ccccc3C2)nc2sccn12	NF-kB expr up 3.5 (no result: sdo1 growth)
O=C(NCCc1cn2ccccc2n1)c1ccccc1F	none
COc1ccc(NC(=O)C2CCCN2S(=O)(=O)c2ccc(C)cc2)cc1 (stereo unspecified)	none
Cc1ccc(S(=O)(=O)N2CCC(C(=O)Nc3nnc(-c4ccco4)s3)CC2)cc1	none
Clc1ccc2nc(C3CCN(Cc4ccccc4)CC3)[nH]c2c1	none
COc1ccc2nc(SCC(=O)/C(C#N)=C(\C)N)[nH]c2c1	NF-kB expr up 4.08, STAT1 activator 141.1
